Experimental findings from PubChem BioAssay AID651775 (Broad Institute, 2012) are described below.

In the test the test system is SK-MEL-5 TRPM1 promoter luciferase, 24 h. Briefly: MITF transcriptional reporter enhancement – cell-based, SK-MEL-5, luciferase, dry powder, dose response (AID 651775). Summed up:
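System: SK-MEL-5 TRPM1-promoter luciferase reporter line / Quantity: 2000 cells per well / Medium: phenol red-free DMEM plus 10% heat-inactivated FBS / Schedule: 24 h compound exposure at 37 °C / Measured by: SteadyGlo luciferase luminescence after 5 min room-temperature incubation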

As to `CSc1nc2ccc(NC(=O)c3cccs3)cc2s1`, the AC40 is 465 nM.
As for `c1ccc2c(Nc3nnc(-c4ccncc4)s3)cccc2c1`, the AC40 was 1130 nM.
For `COC(=O)C(C)N1C(=O)S/C(=C/c2cc(C)n(C(C)C)c2C)C1=O` (stereo not drawn) the value was 541 nM.
To `COc1cccc(NC(=O)C(=O)NCCC2CCCCN2S(=O)(=O)c2cccs2)c1` (stereo not drawn) belongs 2070 nM; to `Cc1ccc(C(=O)Nc2cccc(O)c2)cc1S(=O)(=O)N1CCCCCC1`, 1010 nM; to `O=C(Oc1ccc2ccccc2c1Cl)N1CCCCCC1`, 113 nM.
For `CCN(CC)c1ccc(Nc2nc(-c3cccnc3)cs2)cc1` the value was 515 nM; for `Cc1ccc(NC(=O)c2ccc3ccccc3n2)cc1S(=O)(=O)N(C)C`, 462 nM; for `CC(=O)Nc1nnc(COc2ccc(Cl)cc2)s1`, 589 nM.
Turning to `O=C(NCCc1cccs1)c1ccc(Cl)c(Cl)c1`, the AC40 was 615 nM.
With `COc1ccc(NC(=O)c2ccc3[nH]c(C)c(C)c3c2)cc1`, the AC40 was 1930 nM.
Consider `Cc1nn2c(-c3ccccc3)ccnc2c1-c1ccccc1`, for which the AC40 is 824 nM.
For the compound `Fc1ccccc1COc1ccc(C(=S)N2CCCC2)cc1`, the AC40 is 1320 nM.
In the case of `C/C(=N\OCc1ccc(C#N)cc1)c1ccc(S(=O)(=O)N(C)C)cc1`, the AC40 was 7800 nM.
For `Cc1cc2ncc(-c3ccc(Cl)cc3)c(N)n2n1`, the AC40 is 1770 nM.
For `CCCN(CCC)c1ncnc2c1cnn2-c1ccc(OC)cc1` the value was 39 nM.
For `c1ccc(-c2ccc(-c3cnc4n3CCCCC4)cc2)cc1` the value was 2290 nM.
Turning to `c1ccc(CSc2ccc(-c3ccc4c(c3)OCO4)nn2)cc1`, the AC40 is 974 nM.
To `O=C(Nc1cccc(F)c1)NC1CCCCCCC1` belongs 984 nM; to `C=CCNc1nc(-c2ccc(Cl)cc2)cs1`, 219 nM.
For `COc1cc(/C=N/O)ccc1OCc1ccccc1Cl` the value was 180 nM; for `COc1ccc(C(=O)NCCn2ccc3ccccc32)cc1`, 531 nM.
For `CC(C)(C)C(=O)N1CCN(c2nc3ccccc3s2)CC1` the value was 912 nM.
